Series [1] in a line: Selectivity index, ratio of IC50 for human LO2 cells to IC50 for human Bel7402 cells. It is filed as toxicity. The settings on record: LO2 cells versus Bel7402 cells, read-out: Ratio IC50. The essentials:
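Selectivity index = IC50(L-O2)/IC50(Bel-7402), both IC50s from the 72 h MTT assay (mean of three independent experiments).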

For another series, the system named is Bel7402/5-FU. The series is described as follows: Antiproliferative activity against human Bel7402/5-FU cells after 72 hrs by MTT assay. It is filed as functional, cell-based. The essentials: (§1)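 Cells pre-incubated 24 h at 37 °C in humidified 5% CO2, then exposed to compounds for 72 h. MTT (5 mg/mL) was added for 4 h, formazan was dissolved in DMSO, and OD was read at 570 nm. Vehicle control was 0.1% DMSO. IC50 was calculated from inhibition ratios as the mean ± SD of three independent experiments.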

In the next series the test system is HL-60. The series is described as follows: Antiproliferative activity against human HL60 cells after 72 hrs by MTT assay. In kind it is functional, cell-based. Particulars: HL-60, 72 h. The essentials: as §1
A general note: Tetrazolium assays rely on reduction of a dye to a coloured formazan, in cell work by metabolically active cells.

In another series the test system is L02. Briefly: Antiproliferative activity against human LO2 cells after 72 hrs by MTT assay. It is filed as cell-based. The settings on record: L02, 72 h. The essentials: as §1
In the next series the test system is Bel-7402. Briefly: Antiproliferative activity against human Bel7402 cells after 72 hrs by MTT assay. Particulars: Bel-7402, 72 h. It is filed as functional, cell-based. The essentials:
as §1

The subject of another series is PC-3. The series is described as follows: Antiproliferative activity against human PC3 cells after 72 hrs by MTT assay. Particulars: PC-3, 72 h. In kind it is functional, cell-based. The essentials:
as §1

Molecules are shown by their SMILES.

What is called IC50 is the midpoint of a concentration-inhibition curve. Read a low IC50 as greater potency. For `COC(=O)[C@H](Cc1ccc(N(CCCl)CCCl)cc1)NC(=O)CCC(=O)O`, the selectivity ratio in series [1] was 1.37. Besides, the half-inhibitory concentration (IC50) with Bel7402/5-FU is above 80 µM; with HL-60, 6.02 µM; in the series with L02, 32.9 µM; in the series on Bel-7402, 23.9 µM; with PC-3, above 80 µM.

Regarding `COC(=O)[C@H](Cc1ccc(N(CCCl)CCCl)cc1)NC(=O)CCC(=O)O[C@@H]1C[C@H]2[C@H](O)/C=C/C(=O)O[C@@H](C)CCC/C=C/[C@@H]2C1`, in series [1], the selectivity ratio came to 3.1. The IC50 with Bel7402/5-FU amounted to 3.05 µM; in the series with HL-60 it was 14.4 µM; in the series on L02 it was 4.57 µM; in the series with Bel-7402, 1.49 µM; in the series on PC-3 it was 17.6 µM.

Turning to `C[C@H]1CCC/C=C/[C@@H]2C[C@H](OC(=O)c3ccc(N(CCCl)CCCl)cc3)C[C@H]2[C@H](OC(=O)c2ccc(N(CCCl)CCCl)cc2)/C=C/C(=O)O1`, in series [1], the selectivity ratio turned out to be 2.7. For the same compound, the IC50 with Bel7402/5-FU was 15.3 µM; in the series with HL-60, 9.31 µM; in the series on L02 it was 17.3 µM; in the series with Bel-7402 it was 6.3 µM; in the series with PC-3, 18.5 µM.

In the case of `COC(=O)[C@H](Cc1ccc(N(CCCl)CCCl)cc1)NC(=O)CCC(=O)O[C@@H]1C[C@@H]2[C@H](/C=C/CCC[C@H](C)OC(=O)/C=C/[C@H]2OC(=O)CCC(=O)N[C@@H](Cc2ccc(N(CCCl)CCCl)cc2)C(=O)OC)C1`, the selectivity ratio in series [1] is 6.2. Besides, the IC50 with Bel7402/5-FU came to 7.47 µM; with HL-60, 9.37 µM; with L02, 29.9 µM; with Bel-7402 it was 4.85 µM; with PC-3 it was 32.5 µM.

On to `C[C@H]1CCC/C=C/[C@@H]2C[C@H](OC(=O)c3ccc(N(CCCl)CCCl)cc3)C[C@H]2[C@H](O)/C=C/C(=O)O1`, for which the selectivity ratio in series [1] was found to be 6.6. For the same compound, the concentration for half-maximal inhibition (IC50) with Bel7402/5-FU is 4.05 µM; in the series on HL-60 it was 8.25 µM; with L02 it was 9.51 µM; in the series with Bel-7402, 1.45 µM; in the series on PC-3, 10.6 µM.

Turning to `C[C@H]1CCC/C=C/[C@@H]2C[C@H](O)C[C@H]2[C@H](O)/C=C/C(=O)O1` [BREFELDIN A], the IC50 is 0.82 µM with Bel7402/5-FU, 0.025 µM with HL-60, below 0.001 µM with L02 and 0.024 µM with Bel-7402.

Turning to `O=c1[nH]cc(F)c(=O)[nH]1` [FLUOROURACIL], the IC50 in the series on Bel7402/5-FU is above 80 µM; in the series on HL-60, 2.37 µM; in the series on Bel-7402 it was 18.5 µM; in the series on PC-3, 23.9 µM.

With `C[C@H]1CCC/C=C/[C@@H]2C[C@H](O)C[C@H]2[C@H](OC(=O)CCCc2ccc(N(CCCl)CCCl)cc2)/C=C/C(=O)O1`, in series [1], the selectivity ratio was found to be 15.3. The half-inhibitory concentration (IC50) in the series with Bel7402/5-FU was 8.35 µM; in the series with HL-60, 12.6 µM; in the series on L02, 29.6 µM; with Bel-7402 it was 1.93 µM; with PC-3 it was 1.37 µM.

Turning to `COC(=O)[C@H](Cc1ccc(N(CCCl)CCCl)cc1)NC(=O)CCC(=O)O[C@@H]1/C=C/C(=O)O[C@@H](C)CCC/C=C/[C@@H]2C[C@H](O)C[C@H]21`, the selectivity ratio in series [1] was 3.8. For the same compound, the IC50 was found to be 4.6 µM with Bel7402/5-FU; 1.52 µM in the series with HL-60; 5.16 µM in the series with L02; 1.37 µM in the series with Bel-7402; 14.5 µM with PC-3.

`O=C(O)CCCc1ccc(N(CCCl)CCCl)cc1` [CHLORAMBUCIL]: the IC50 was above 80 µM in the series with Bel7402/5-FU; 11.6 µM with HL-60; above 80 µM in the series with L02; above 80 µM in the series with Bel-7402; 40.4 µM in the series on PC-3.

For the compound `C[C@H]1CCC/C=C/[C@@H]2C[C@H](OC(=O)CCCc3ccc(N(CCCl)CCCl)cc3)C[C@H]2[C@H](OC(=O)CCCc2ccc(N(CCCl)CCCl)cc2)/C=C/C(=O)O1`, the selectivity ratio in series [1] is 2.7. The IC50 with Bel7402/5-FU is 15.6 µM; in the series on HL-60 it was 67.4 µM; in the series with L02, 19.5 µM; with Bel-7402, 7.25 µM; with PC-3 it was 20.4 µM.

Consider `C[C@H]1CCC/C=C/[C@@H]2C[C@H](OC(=O)CCCc3ccc(N(CCCl)CCCl)cc3)C[C@H]2[C@H](O)/C=C/C(=O)O1`, for which the selectivity ratio in series [1] is 3.2. Moreover, the IC50 was 13.8 µM in the series with Bel7402/5-FU; 34.7 µM in the series on HL-60; 15.5 µM with L02; 4.86 µM in the series on Bel-7402; 6.84 µM with PC-3.

These data come from ChEMBL document CHEMBL4196069 (Eur J Med Chem, 2018).
